pIC50: −log10 of the molar value.
Key:
[1] = system: MCF7; test: Antiproliferative activity against human MCF7 cells assessed as inhibition of cell growth incubated for 48 hrs by MTT assay; type: functional, cell-based; settings: MCF7, 48 h
In short: (§1)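 Cell lines from NCCS; ~8000 cells/well grown 24 h at 37 °C, 5% CO2, serum-starved 8 h to synchronize, then complete medium restored. Compounds applied at 1, 5, 10 and 25 μM in triplicate for 48 h. MTT added after medium removal, 4 h in dark; formazan dissolved in DMSO, absorbance at 590 nm read as % viability (mean ± S.D.); IC50 in μM.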

[2] = system: A549; test: Antiproliferative activity against human A549 cells assessed as inhibition of cell growth incubated for 48 hrs by MTT assay; type: functional, cell-based; settings: A549, 48 h; in short: as §1
[3] = system: SH-SY5Y; test: Antiproliferative activity against human SH-SY5Y cells assessed as inhibition of cell growth incubated for 48 hrs by MTT assay; type: functional, cell-based; in short: as §1
[4] = system: SH-SY5Y; test: Cell cycle arrest in human SH-SY5Y cells assessed as cells in S phase at 10 uM incubated for 48 hrs by PI staining based flow cytometry analysis (reference value: 16.2 %); type: functional
[5] = system: SH-SY5Y; test: Cell cycle arrest in human SH-SY5Y cells assessed as cells in G0/G1 phase at 10 uM incubated for 48 hrs by PI staining based flow cytometry analysis (reference value: 53.2 %); type: functional
[6] = Cytotoxicity against human HEK293 cells assessed as inhibition of cell growth incubated for 48 hrs by MTT assay; type: toxicity, cell-based
[7] = system: SH-SY5Y; test: Induction of apoptosis in human SH-SY5Y cells assessed as early apoptotic cells at 10 uM incubated for 48 hrs by AnnexinV staining based cytofluorimetric analysis (reference value: 1.16 %); type: functional
In short: (§2)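 SHSY5Y cells grown in 6-well plates and exposed to compounds at 10 μM for 48 h. Cells plus medium centrifuged at 1200 rpm for 5 min, washed in 1× PBS, then incubated with Annexin V/dead cell reagent 30 min at room temperature in dark. Annexin V […] populations quantified on a Muse cytofluorimetric analyzer.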

[8] = system: SH-SY5Y; test: Induction of apoptosis in human SH-SY5Y cells assessed as late apoptotic cells at 10 uM incubated for 48 hrs by AnnexinV staining based cytofluorimetric analysis (reference value: 0.24 %); type: functional; in short: as §2
[9] = system: SH-SY5Y; test: Cell cycle arrest in human SH-SY5Y cells assessed as cells in G2 phase at 10 uM incubated for 48 hrs by PI staining based flow cytometry analysis (reference value: 31.1 %); type: functional
[10] = system: SH-SY5Y; test: Induction of apoptosis in human SH-SY5Y cells assessed as viable cells at 10 uM incubated for 48 hrs by AnnexinV staining based cytofluorimetric analysis (reference value: 98.6 %); type: functional; settings: read-out: Activity; in short: as §2
[11] = system: SH-SY5Y; test: Induction of apoptosis in human SH-SY5Y cells assessed as necrotic cells at 10 uM incubated for 48 hrs by AnnexinV staining based cytofluorimetric analysis (reference value: 0 %); type: functional; in short: as §2
[12] = system: HeLa; test: Antiproliferative activity against human HeLa cells assessed as inhibition of cell growth incubated for 72 hrs by tryphan blue staining; type: functional, cell-based
[13] = system: L1210; test: Antiproliferative activity against mouse L1210 cells assessed as inhibition of cell growth incubated for 72 hrs by tryphan blue staining; type: functional, cell-based; settings: L1210, 72 h
[14] = system: B16; test: Antiproliferative activity against mouse B16 cells assessed as inhibition of cell growth incubated for 72 hrs by tryphan blue staining; type: functional, cell-based; settings: B16, 72 h
[15] = system: NIH3T3; test: Antiproliferative activity against mouse NIH3T3 cells assessed as inhibition of cell growth incubated for 72 hrs by tryphan blue staining; type: functional, cell-based; settings: NIH3T3, 72 h
[16] = system: HT-29; test: Antiproliferative activity against human HT-29 cells assessed as inhibition of cell growth incubated for 72 hrs by SRB assay; type: functional, cell-based; settings: HT-29, 72 h
[17] = system: MCF7; test: Antiproliferative activity against human MCF7 cells assessed as inhibition of cell growth incubated for 72 hrs by SRB assay; type: functional, cell-based; settings: MCF7, 72 h

With `Fc1cccc(Cl)c1-c1nc(N2CCOCC2)c2ccccc2n1` the pIC50 [1] was < 4.60, the pIC50 [2] was 4.75 and the pIC50 [3] was 4.66.

`CSc1ccc(-c2nc(N3CCOCC3)c3ccccc3n2)cc1` gave a pIC50 [1] of 4.99, a pIC50 [2] of 4.75 and a pIC50 [3] of 4.61.

In the case of `N#Cc1ccc(-c2nc(N3CCOCC3)c3ccccc3n2)cc1`, the pIC50 [1] was < 4.60, the pIC50 [2] was 4.96 and the pIC50 [3] was < 4.60.

`Cc1ccc(-c2nc(N3CCOCC3)c3ccccc3n2)cc1` showed a pIC50 [1] of 5.31, a pIC50 [2] of 4.72 and a pIC50 [3] of 4.74.

`CN(C)c1ccc(-c2nc(N3CCOCC3)c3ccccc3n2)cc1` gave a pIC50 [1] of 5.19, an Activity [4] of 15.3% and an Activity [5] of 59%. For the same molecule, the IC50 at 48 h [6] was > 25 µM, the Activity [7] was 2.23% and the Activity [8] was 78.2%. It also gave a pIC50 [2] of 4.98, a pIC50 [3] of 5.02 and an Activity [9] of 26.2%. The viability at 10 µM [10] was 0.55% and the Activity [11] was 19%.

In the case of `COc1ccc(-c2nc(N3CCOCC3)c3ccccc3n2)cc1`, the pIC50 [1] was 5.30, the IC50 at 48 h [6] was > 25 µM and the pIC50 [2] was 4.68. For the same molecule, the pIC50 [3] was < 4.60.

In the case of `Oc1ccc(-c2nc(N3CCOCC3)c3ccccc3n2)cc1`, the pIC50 [1] was 5.25, the IC50 at 48 h [6] was > 25 µM and the pIC50 [2] was 4.90. The pIC50 [3] was 4.69.

`O=[N+]([O-])c1ccc(-c2nnc3c4cc(Cl)ccc4nc(N4CCOCC4)n23)s1` gave a pIC50 [12] of 5.19, a pIC50 [13] of 6.24 and a pIC50 [14] of 6.62. For the same molecule, the pIC50 [15] was 5.56.

For `c1ccc(-c2nc(N3CCOCC3)c3ccccc3n2)cc1`, the pIC50 [1] was < 4.60, the pIC50 [2] was 5.02 and the pIC50 [3] was < 4.60.

Molecule `O=C1Nc2ccc(F)cc2/C1=N/Nc1nc(-c2ccccc2)nc2ccccc12` has a pIC50 [16] of 4.84 and a pIC50 [17] of 5.13.

For `c1ccc2[nH]c(-c3nc(N4CCOCC4)c4ccccc4n3)cc2c1`, the pIC50 [1] was < 4.60, the pIC50 [2] was 4.94 and the pIC50 [3] was 4.84.

With `FC(F)(F)c1ccc(-c2nc(N3CCOCC3)c3ccccc3n2)cc1` the pIC50 [1] was 5.17, the IC50 at 48 h [6] was > 25 µM and the pIC50 [2] was 5.01. For the same molecule, the pIC50 [3] was 4.80.

For `COc1cc2c(c(OC)c1OC)-c1ccc(OC)c(=O)cc1[C@@H](NC(C)=O)CC2` [COLCHICINE], the pIC50 [1] was 5.28, the IC50 at 48 h [6] was > 25 µM and the pIC50 [2] was 5.29. The pIC50 [3] was 5.10.

For `Fc1ccccc1-c1nc(N2CCOCC2)c2ccccc2n1`, the pIC50 [1] was < 4.60, the pIC50 [2] was 4.97 and the pIC50 [3] was < 4.60.

Work on `COc1cc(-c2nc(N3CCOCC3)c3ccccc3n2)cc(OC)c1OC` yielded a pIC50 [1] of 5.50, an Activity [4] of 14.4% and an Activity [5] of 62.1%. For the same molecule, the Activity [7] was 2.71%, the Activity [8] was 77.6% and the pIC50 [2] was 5.07. For the same molecule, the pIC50 [3] was 5.47, the Activity [9] was 24.3% and the viability at 10 µM [10] was 0.42%. It also gave an Activity [11] of 19.2%.

`CC(C)c1ccc(-c2nc(N3CCOCC3)c3ccccc3n2)cc1` showed a pIC50 [1] of 4.98, a pIC50 [2] of 5.02 and a pIC50 [3] of 4.82.

— ChEMBL document CHEMBL5104120, “Morpholine substituted quinazoline derivatives as anticancer agents against MCF-7, A549 and SHSY-5Y cancer cell lines and mechanistic studies” (RSC Med Chem, 2022)
